ChEMBL document CHEMBL4007420, “Structural Optimization and Pharmacological Evaluation of Inhibitors Targeting Dual-Specificity Tyrosine Phosphorylation-Regulated Kinases (DYRK) and CDC-like kinases (CLK) in Glioblastoma” (J Med Chem, 2017)
The source made the active and inactive calls. No cut-off for these calls is given here.

Tests used:
U-251 [1] = assay: Antimigratory activity in human U251 cells assessed as velocity of migration at 1 uM measured up to 20 hrs by wound scratch assay (reference value: 2159 to 2653 micrometer/hr); assay type: functional
Procedure, shortened: (§1)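 Wound-healing migration assay: cell movement across the wound is measured as velocity (µm/h). Compounds were tested at 0, 1.0, 5.0 and 10.0 µM. Values are mean ± SEM of 3 independent experiments.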

A 172 [2] = assay: Antimigratory activity in human A172 cells assessed as velocity of migration at 5 uM measured up to 20 hrs by wound scratch assay (reference value: 2650 to 3123 micrometer/hr); assay type: functional; procedure, shortened: as §1
[3] = target: T1, Dual specificity tyrosine-phosphorylation-regulated kinase 1A (Homo sapiens, UniProt Q13627); assay: Stabilization of DYRK1A in human U251 cell lysate at 10 uM preincubated for 1 hr followed by incubation at 40 to 70 degreeC for 3 mins by cellular thermal shift assay
U-251 [4] = assay: Antimigratory activity in human U251 cells assessed as velocity of migration at 5 uM measured up to 20 hrs by wound scratch assay (reference value: 2159 to 2653 micrometer/hr); assay type: functional; procedure, shortened: as §1
[5] = target: T2, Dual specificity protein kinase CLK1 (Homo sapiens, UniProt P49759); assay: Inhibition of CLK1 (unknown origin) using KKGRSRSRSRSRSR as substrate after 40 mins in presence of [gamma-33P]ATP by microbeta scintillation counting
Procedure, shortened: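 CLK1 was assayed with RS peptide substrate at 100 µM ATP.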
Target sequence in this assay (P49759 whole entry): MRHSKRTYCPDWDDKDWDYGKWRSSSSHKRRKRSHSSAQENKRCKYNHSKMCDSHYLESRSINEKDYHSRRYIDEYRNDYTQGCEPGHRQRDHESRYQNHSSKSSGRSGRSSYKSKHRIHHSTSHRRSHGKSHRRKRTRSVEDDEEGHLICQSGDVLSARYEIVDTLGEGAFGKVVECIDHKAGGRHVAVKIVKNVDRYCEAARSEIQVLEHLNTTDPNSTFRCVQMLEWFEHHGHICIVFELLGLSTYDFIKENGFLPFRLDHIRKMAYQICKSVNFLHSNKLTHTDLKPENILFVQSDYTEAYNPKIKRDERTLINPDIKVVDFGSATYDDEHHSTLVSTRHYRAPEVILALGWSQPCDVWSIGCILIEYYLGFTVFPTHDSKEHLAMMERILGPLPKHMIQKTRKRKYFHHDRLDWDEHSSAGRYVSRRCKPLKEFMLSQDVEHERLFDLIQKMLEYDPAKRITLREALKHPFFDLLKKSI

[6] = target: Dual specificity tyrosine-phosphorylation-regulated kinase 1B (Homo sapiens, UniProt Q9Y463); assay: Inhibition of DYRK1B (unknown origin) using woodtide as substrate after 40 mins in presence of [gamma-33P]ATP by microbeta scintillation counting
Chain of Dual specificity tyrosine-phosphorylation-regulated kinase 1B (Q9Y463 whole entry): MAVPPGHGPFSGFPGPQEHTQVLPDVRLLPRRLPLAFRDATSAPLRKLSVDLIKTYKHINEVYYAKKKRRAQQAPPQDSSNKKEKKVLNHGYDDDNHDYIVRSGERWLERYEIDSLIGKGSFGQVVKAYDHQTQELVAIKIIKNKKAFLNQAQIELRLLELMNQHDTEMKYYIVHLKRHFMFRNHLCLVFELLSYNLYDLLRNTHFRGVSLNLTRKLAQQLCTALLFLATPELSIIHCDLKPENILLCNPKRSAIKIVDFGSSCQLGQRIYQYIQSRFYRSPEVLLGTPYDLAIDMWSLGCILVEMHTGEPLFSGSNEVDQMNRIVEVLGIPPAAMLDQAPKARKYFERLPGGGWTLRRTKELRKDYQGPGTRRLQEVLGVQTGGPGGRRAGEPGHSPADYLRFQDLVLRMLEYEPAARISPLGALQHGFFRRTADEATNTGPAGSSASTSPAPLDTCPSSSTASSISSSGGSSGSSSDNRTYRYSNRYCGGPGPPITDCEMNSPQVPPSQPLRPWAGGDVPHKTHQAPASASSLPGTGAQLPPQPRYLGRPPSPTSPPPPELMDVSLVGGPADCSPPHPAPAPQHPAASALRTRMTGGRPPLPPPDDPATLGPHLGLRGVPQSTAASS

[7] = target: T3, Dual specificity tyrosine-phosphorylation-regulated kinase 2 (Homo sapiens, UniProt Q92630); assay: Inhibition of DYRK2 (unknown origin) using woodtide as substrate after 40 mins in presence of [gamma-33P]ATP by microbeta scintillation counting
T3 sequence (Q92630 whole entry): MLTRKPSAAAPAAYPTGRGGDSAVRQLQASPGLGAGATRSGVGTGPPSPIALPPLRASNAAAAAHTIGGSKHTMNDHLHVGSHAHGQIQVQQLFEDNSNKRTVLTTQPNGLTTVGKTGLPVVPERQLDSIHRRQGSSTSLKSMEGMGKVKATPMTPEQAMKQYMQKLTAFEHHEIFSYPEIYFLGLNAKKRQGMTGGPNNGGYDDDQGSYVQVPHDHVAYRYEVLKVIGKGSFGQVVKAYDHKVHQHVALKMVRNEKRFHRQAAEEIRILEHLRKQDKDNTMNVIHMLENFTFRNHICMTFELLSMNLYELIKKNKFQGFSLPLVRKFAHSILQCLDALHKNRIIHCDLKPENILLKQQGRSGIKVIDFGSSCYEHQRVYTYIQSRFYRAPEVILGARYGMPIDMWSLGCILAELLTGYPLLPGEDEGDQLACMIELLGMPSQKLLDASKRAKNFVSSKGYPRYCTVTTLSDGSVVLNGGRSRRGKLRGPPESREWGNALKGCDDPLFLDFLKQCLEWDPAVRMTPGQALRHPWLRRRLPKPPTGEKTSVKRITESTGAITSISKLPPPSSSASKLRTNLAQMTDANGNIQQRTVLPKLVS

A 172 [8] = assay: Cytotoxicity against human A172 cells assessed as reduction in cell viability after 3 days by Alamar blue assay; assay type: functional, cell-based; conditions: A 172, 72 h
[9] = target: T2, Dual specificity protein kinase CLK1; assay: Stabilization of CLK1 in human U251 cell lysate at 10 uM preincubated for 1 hr followed by incubation at 40 to 70 degreeC for 3 mins by cellular thermal shift assay
Target sequence in this assay (P49759 whole entry, looked up): as the sequence (P49759 whole entry) above

[10] = (§2) Anticlonogenic activity against patient-derived RN1 cells after 10 to 12 days by toluidine blue staining based assay; assay type: functional, cell-based, Homo sapiens
Procedure, shortened: (§3)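 Cells were exposed to compound for 10 days, then colonies were fixed, stained with Toluidine Blue and counted. […] Values are mean ± SEM of 3 independent experiments, each in duplicate, with one-way ANOVA and Dunnett's test against vehicle.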

RN1 = assay: as §2; assay type: functional, cell-based; conditions: Homo sapiens; procedure, shortened: as §3
U-251 [11] = assay: Antiinvasive activity in human U251 cells assessed as velocity of invasion at 1 uM measured up to 20 hrs by matrigel assay (reference value: 1151 to 1710 micrometer/hr); assay type: functional
U-251 [12] = assay: Antimigratory activity in human U251 cells assessed as velocity of migration at 10 uM measured up to 20 hrs by wound scratch assay (reference value: 2159 to 2653 micrometer/hr); assay type: functional; procedure, shortened: as §1
[13] = Antimigratory activity in patient-derived RN1 cells assessed as velocity of migration at 5 uM measured up to 20 hrs by wound scratch assay (reference value: 937 to 1174 micrometer/hr); assay type: functional, Homo sapiens; procedure, shortened: as §1
[14] = Antimigratory activity in patient-derived RN1 cells at 5 uM measured up to 20 hrs by wound scratch assay; assay type: functional; conditions: Homo sapiens, RN1, 20 h; procedure, shortened: as §1
[15] = target: T1, Dual specificity tyrosine-phosphorylation-regulated kinase 1A; assay: Inhibition of DYRK1A in human U251 cell lysate assessed as EGF induced EGFR degradation at 2.5 uM by measuring basal EGFR half life in presence of cycloheximide by Western blot analysis (reference value: 25.6 +/- 7.6 min)
Procedure, shortened: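 U251 cells were pretreated with 2.5 µM compound or DMSO for 4 h, then given cycloheximide (30 µg/mL, 1 h). EGF (100 ng/mL) was added for 0–120 min. EGFR was detected by Western blot, normalized to β-actin and expressed as % of 0 min. Half-life came from non-linear regression, as mean ± SEM of 3 independent experiments.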

A 172 [16] = assay: Antiinvasive activity in human A172 cells measured up to 20 hrs by matrigel assay; assay type: functional, cell-based
A 172 [17] = assay: Antimigratory activity in human A172 cells at 5 uM measured up to 20 hrs by wound scratch assay; assay type: functional; conditions: A 172, 20 h; procedure, shortened: as §1
[18] = target: Mitogen-activated protein kinase 14 (Homo sapiens) (UniProt Q16539); assay: Stabilization of MAPK p38alpha in human U251 cell lysate at 10 uM preincubated for 1 hr followed by incubation at 40 to 70 degreeC for 3 mins by cellular thermal shift assay
Chain of Mitogen-activated protein kinase 14 (Homo sapiens) (Q16539 whole entry): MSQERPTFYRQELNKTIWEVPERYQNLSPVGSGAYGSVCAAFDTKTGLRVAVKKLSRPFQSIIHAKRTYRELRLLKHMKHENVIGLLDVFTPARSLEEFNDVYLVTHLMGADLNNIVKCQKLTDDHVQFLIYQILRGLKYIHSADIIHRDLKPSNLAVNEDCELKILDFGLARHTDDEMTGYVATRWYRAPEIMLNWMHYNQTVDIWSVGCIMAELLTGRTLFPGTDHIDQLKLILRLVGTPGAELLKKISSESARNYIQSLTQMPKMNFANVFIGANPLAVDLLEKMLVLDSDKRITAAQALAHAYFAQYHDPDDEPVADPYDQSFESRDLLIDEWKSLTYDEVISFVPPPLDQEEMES

A 172 [19] = assay: Antimigratory activity in human A172 cells assessed as velocity of migration at 10 uM measured up to 20 hrs by wound scratch assay (reference value: 2650 to 3123 micrometer/hr); assay type: functional; procedure, shortened: as §1
[20] = Cytotoxicity against patient-derived WK1 cells assessed as reduction in cell viability after 5 days by Alamar blue assay; assay type: functional, cell-based; conditions: Homo sapiens, WK1, 120 h
Procedure, shortened: (§4)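 The patient-derived glioblastoma lines were grown as stem cells under defined conditions to keep the phenotype and genotype of the resected tumours. Viability after treatment was read with Alamar blue.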

A 172 [21] = assay: Antimigratory activity in human A172 cells assessed as velocity of migration at 1 uM measured up to 20 hrs by wound scratch assay (reference value: 2650 to 3123 micrometer/hr); assay type: functional; procedure, shortened: as §1
[22] = target: T1, Dual specificity tyrosine-phosphorylation-regulated kinase 1A; assay: Inhibition of DYRK1A (unknown origin) using woodtide as substrate after 10 mins in presence of [gamma-33P]ATP by microbeta scintillation counting
[23] = Cytotoxicity against patient-derived RN1 cells assessed as reduction in cell viability after 3 days by Alamar blue assay; assay type: functional, cell-based; conditions: Homo sapiens, RN1, 72 h; procedure, shortened: as §4
U-251 [24] = assay: Anticlonogenic activity against human U251 cells after 10 to 12 days by toluidine blue staining based assay; assay type: functional, cell-based; procedure, shortened: as §3

Nc1ccc(-c2cnc3[nH]cc(-c4ccc(O)cc4)c3c2)cc1
Activity (U-251 [1]): 1247 um/hr | Activity (A 172 [2]): 728 um/hr | Activity [3]: Active | Activity (U-251 [4]): 127 um/hr | IC50 [5]: 34 nM | IC50 [6]: 32 nM | IC50 [7]: 567 nM | EC50 (A 172 [8]): 1600 to 4600 nM | Activity [9]: Active | EC50 [10]: 800 nM | Activity (RN1): Dose-dependent effect | Activity (U-251 [11]): 1139 um/hr | Activity (U-251 [12]): 129 um/hr | Activity [13]: 118 um/hr | inhibition at 5 µM [14]: > 75% | T1/2 [15]: 11.3 min | inhibition (A 172 [16]): Dose-dependent effect | inhibition at 5 µM (A 172 [17]): > 75% | Activity [18]: inactive | Activity (A 172 [19]): 131 um/hr | EC50 [20]: 900 nM | Activity (A 172 [21]): 2828 um/hr | IC50 [22]: 43 nM | EC50 [23]: 1100 nM | EC50 (U-251 [24]): 180 nM
